Where a SMILES comes first, the peptide text is derived from it. [ ]: non-standard residue; d: D form. The star is where a group is joined. Tyr(Nα,Nα-allyl2) = C=CCN(CC=C)[C@@H](Cc1ccc(O)cc1)C(=O)*; Aib = CC(C)(N)C(=O)O
Experiments:
[1] = species on record: Cavia porcellus; assay: Antagonistic activity against morphine in guinea pig ileal longitudinal muscle (GPI); assay type: functional, Muscle tissue
Procedure, shortened: (§1)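 Electrically stimulated guinea pig ileal longitudinal muscle or mouse vas deferens. Test ligand incubated 15 min before standard agonist challenge (morphine, ethylketazocine or DADLE). Ligand at 100 nM, or at 10, 20 or 30 nM when it had agonist activity, kept at or below its ED20.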

[2] = species on record: Cavia porcellus; assay: The compound was tested for opioid agonist activity against guinea pig ileal longitudinal muscle (GPI); assay type: functional, Muscle tissue
Procedure, shortened: (§2)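 Electrically stimulated guinea pig ileal longitudinal muscle and mouse vas deferens. For full agonists, 4-6 concentrations gave concentration-response curves compared with standard agonists in the same preparation. IC50 is the concentration giving a half-maximal response, with 95% confidence limits.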

[3] = species on record: Mus musculus; assay: Antagonistic activity against DADLE in smooth muscle preparation (MVD); assay type: functional, Muscle tissue; procedure, shortened: as §1
[4] = species on record: Cavia porcellus; assay: Antagonistic activity against EK in guinea pig ileal longitudinal muscle (GPI); assay type: functional, Muscle tissue; procedure, shortened: as §1
[5] = species on record: Mus musculus; assay: The compound was tested for opioid agonist activity against mouse vas deferens (MVD); assay type: functional; procedure, shortened: as §2
[6] = species on record: Mus musculus; assay: Antagonistic activity against morphine in smooth muscle preparation (MVD); assay type: functional, Muscle tissue; procedure, shortened: as §1
[7] = test system: Delta-type opioid receptor; assay: Selectivity for kappa to delta opioid receptors was determined; settings: Cavia porcellus
[8] = target: T1, Mu-type opioid receptor (Cavia porcellus, UniProt P97266); assay: The compound was evaluated for binding affinity against opioid receptor mu in guinea pig brain membranes using [3H]- DAMGO as ligand; assay type: cell membranes, Membrane
T1 sequence (P97266 whole entry): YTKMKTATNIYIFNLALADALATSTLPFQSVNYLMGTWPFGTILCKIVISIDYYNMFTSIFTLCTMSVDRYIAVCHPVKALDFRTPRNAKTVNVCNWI
Procedure, shortened: (§3)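 Competition binding on guinea pig brain membranes. δ sites labelled with [3H]DPDPE, μ with [3H]DAMGO, κ with [3H]U69593. A footnote also describes κ labelling with [3H]ethylketazocine in the presence of 1 µM DAMGO.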

[9] = target: Mu-type opioid receptor (Cavia porcellus) (UniProt P97266); assay: Selectivity for mu to delta opioid receptors was determined
Chain of Mu-type opioid receptor (Cavia porcellus) (P97266 whole entry): as above

[10] = species on record: Mus musculus; assay: The compound was evaluated for antinociceptive potency using tail flick assay in mice; assay type: functional
Procedure, shortened: (§4)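 Mouse antinociception by abdominal stretch or tail flick assay. Test compound given icv. ED50 in nmol/mouse with 95% confidence limits.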

[11] = target: Opioid receptor (Mus musculus, UniProt P42866+P32300+P33534); assay: Compound was tested for agonistic activity against the opioid receptor in electrically stimulated mouse vas deference; assay type: functional; procedure, shortened: as §2
[12] = target: Kappa-type opioid receptor (Cavia porcellus, UniProt P41144); assay: The compound was evaluated for binding affinity against the opioid receptor kappa in guinea pig brain membranes using [3H]- U-69,593; assay type: cell membranes, Membrane; procedure, shortened: as §3
Chain of Kappa-type opioid receptor (P41144 whole entry): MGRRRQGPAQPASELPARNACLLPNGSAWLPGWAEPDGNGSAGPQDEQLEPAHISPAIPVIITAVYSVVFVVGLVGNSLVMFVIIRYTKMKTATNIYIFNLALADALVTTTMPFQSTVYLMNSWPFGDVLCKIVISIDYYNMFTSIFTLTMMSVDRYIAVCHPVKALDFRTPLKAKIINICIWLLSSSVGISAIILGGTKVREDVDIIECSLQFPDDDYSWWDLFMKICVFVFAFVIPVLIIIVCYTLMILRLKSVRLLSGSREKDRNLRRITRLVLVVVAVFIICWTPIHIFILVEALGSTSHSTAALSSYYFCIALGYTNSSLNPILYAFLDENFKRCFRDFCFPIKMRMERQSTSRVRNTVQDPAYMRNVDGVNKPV

[13] = species on record: Cavia porcellus; assay: Opiod agonistic activity against delta enriched smooth muscle preparation; assay type: functional; settings: Muscle tissue
[14] = species on record: Mus musculus; assay: The compound was evaluated for antinociceptive potency using abdominal stretch assay in mice.; assay type: functional, Abdomen; procedure, shortened: as §4
[15] = The compound was evaluated for binding affinity against Opioid receptor delta 1 in guinea pig brain membrane using [3H]- DPDPE as ligand
[16] = species on record: Mus musculus; assay: The compound was evaluated for antinociceptive potency using abdominal stretch assay in mice; assay type: functional, Abdomen; parameters: unit not given here; procedure, shortened: as §4
[17] = species on record: Cavia porcellus; assay: The compound was evaluated for antagonistic activity by incubating with the smooth muscle preparation (GPI) for 15 min prior to testing with morphine; assay type: functional, Muscle tissue; procedure, shortened: as §1
[18] = species on record: Cavia porcellus; assay: The compound was evaluated for antagonistic activity by incubating with the smooth muscle preparation (GPI) for 15 min prior to testing with Ethylketazocine (EK); assay type: functional, Muscle tissue; procedure, shortened: as §1
[19] = species on record: Mus musculus; assay: The compound was evaluated for antagonistic activity by incubating with the smooth muscle preparation (MVD) for 15 min prior to testing with morphine; assay type: functional, Muscle tissue; procedure, shortened: as §1
[20] = species on record: Mus musculus; assay: The compound was evaluated for antagonistic activity by incubating with the smooth muscle preparation (MVD) for 15 min prior to testing with DADLE; assay type: functional, Muscle tissue; procedure, shortened: as §1
[21] = species on record: Mus musculus; assay: Effect of the opioid antagonist (naltrindole, delta) on the antinociceptive potency using abdominal stretch assay in mice; assay type: functional, Abdomen
Procedure, shortened: (§5)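 Mice pretreated sc with β-FNA 20 µmol/kg 24 h before, norBNI 12 µmol/kg 2 h before, or NTI 44 µmol/kg 0.5 h before. Test compound then given icv in the abdominal stretch or tail flick assay. ED50 ratio is pretreated ED50 divided by control ED50, with 95% confidence limits.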

[22] = species on record: Cavia porcellus; assay: Opiod agonistic activity against delta enriched smooth muscle preparation.; assay type: functional; settings: Muscle tissue
[23] = species on record: Mus musculus; assay: The compound was tested for antagonizing the antinociceptive potency of DSLET using abdominal assay in mice.; assay type: functional, Abdomen
Procedure, shortened: (§6)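 Mice, abdominal stretch assay. Agonist peak times after icv dosing: DSLET 10 min, DPDPE 20 min, U50488H 15 min, morphine 30 min. Read-out is the agonist ED50 ratio with 95% confidence limits.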

[24] = species on record: Mus musculus; assay: The compound was tested for antagonizing the antinociceptive potency of morphine using abdominal assay in mice; assay type: functional, Abdomen; procedure, shortened: as §6
[25] = species on record: Mus musculus; assay: Effect of the opioid antagonist (beta-funaltrexamine, mu) on the antinociceptive potency using abdominal stretch assay in mice.; assay type: functional, Abdomen; procedure, shortened: as §5
[26] = species on record: Mus musculus; assay: Effect of the opioid antagonist (beta-funaltrexamine, mu) on the antinociceptive potency using tail flick assay in mice.(values in the parenthesis indicate 95% confidence limits); assay type: functional
Procedure, shortened: (§7)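 Mice, tail flick assay. Antagonist given sc beforehand: beta-FNA 20 µmol/kg 24 h before, or norBNI 12 µmol/kg 2 h before. Test compound then given icv. ED50 ratio = ED50 of test compound in pretreated mice divided by control ED50, with 95% confidence limits.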

[27] = species on record: Mus musculus; assay: The compound was tested for antagonizing the antinociceptive potency of DPDPE using abdominal assay in mice.; assay type: functional, Abdomen; procedure, shortened: as §6
[28] = species on record: Mus musculus; assay: The compound was tested for antagonizing the antinociceptive potency of U-50,488H using abdominal assay in mice; assay type: functional, Abdomen; procedure, shortened: as §6
[29] = species on record: Mus musculus; assay: Effect of the opioid antagonist (norbinaltorphimine, kappa) on the antinociceptive potency using tail flick assay in mice; assay type: functional; procedure, shortened: as §7
[30] = species on record: Mus musculus; assay: Effect of the opioid antagonist (norbinaltorphimine, kappa) on the antinociceptive potency using abdominal stretch assay in mice.; assay type: functional, Abdomen; procedure, shortened: as §5
[31] = species on record: Mus musculus; assay: Effect of the opioid antagonist (naltrindole, delta) on the antinociceptive potency using tail flick assay; assay type: functional; procedure, shortened: as §5
[32] = species on record: Mus musculus; assay: The compound was tested for antagonizing the antinociceptive potency of U-50,488H using abdominal assay in mice.(values in the parenthesis indicate 95% confidence limits); assay type: functional, Abdomen
[33] = species on record: Mus musculus; assay: The compound was tested for antagonizing the antinociceptive potency of morphine using abdominal assay in mice.(values in the parenthesis indicate 95% confidence limits); assay type: functional, Abdomen
[34] = target: T1, Mu-type opioid receptor; assay: The compound was evaluated for binding affinity against Opioid receptor mu 1 in guinea pig brain membranes; assay type: cell membranes, Membrane; procedure, shortened: as §3
[35] = species on record: Mus musculus; assay: The compound was tested for antagonizing the antinociceptive potency of DSLET using abdominal assay in mice.(values in the parenthesis indicate 95% confidence limits); assay type: functional, Abdomen
[36] = species on record: Mus musculus; assay: The compound was tested for antagonizing the antinociceptive potency of DPDPE using abdominal assay in mice.(values in the parenthesis indicate 95% confidence limits); assay type: functional, Abdomen

Compound	IC50 ratio [1]	Max response [2] [%]	IC50 ratio [3]	IC50 ratio [4]	Max response [5] [%]	IC50 ratio [6]	Ratio [7]	Ki [8] [nM]	Ratio [9]	ED50 [10] [nmol/mouse]	IC50 [11] [nM]	Ki [12] [nM]	ED50 [16]	also measured
CN1CC[C@]23c4c5ccc(O)c4O[C@H]2c2[nH]c4ccccc4c2C[C@H]3[C@H]1C5	1	9	4.2	0.5	34	0.9	–	–	–	–	–	–	–	–
Oc1ccc2c3c1O[C@H]1c4[nH]c5ccccc5c4C[C@H]4[C@@H](C2)N(CCc2ccccc2)CC[C@]314	0.8	1900	0.6	0.9	–	0.9	120	173	8	6.3	179	2620	–	IC50 [13]: 174 nM
CN1CC[C@]23c4c5ccc(O)c4O[C@H]2c2[nH]c4ccccc4c2C[C@@]3(O)[C@H]1C5 [OXYMORPHINDOLE]	0.9	12	1.3	0.9	65	0.9	6380	–	669	–	–	–	–	ED50 [14]: 0.019 nM; Ki [15]: 0.7 nM
CSCC[C@H](NC(=O)[C@H](Cc1ccc(O)cc1)NC(=O)CNC(=O)CNC(=O)[C@H](Cc1ccccc1)NC(=O)[C@H](CC(C)C)NC(=O)[C@H](N)CO)C(=O)N[C@H](C(=O)O)[C@@H](C)O	–	–	–	–	–	–	–	–	–	0.45	–	–	0.0032	–
CN1CC[C@]23c4c5ccc(O)c4O[C@H]2c2c(c4ccccc4n2C)C[C@@]3(O)[C@H]1C5	0.7	9	1.2	0.5	23	1	–	–	–	–	–	–	0.01	–
CN1CC[C@]23c4c5ccc(O)c4O[C@H]2c2oc4ccccc4c2C[C@@]3(O)[C@H]1C5	–	23	–	–	41	–	–	–	–	–	–	–	–	IC50 ratio [17]: 0.5; IC50 ratio [18]: 0.8; IC50 ratio [19]: 0.8; IC50 ratio [20]: 10.2
Oc1ccc2c3c1O[C@H]1c4[nH]c5ccccc5c4C[C@@]4(O)[C@@H](C2)N(CCc2ccccc2)CC[C@]314	0.8	15	0.6	0.8	–	0.9	–	> 1000	–	2.2	171	> 1000	0.4	ED50 ratio [21]: 4; IC50 [22]: 76 nM; ED50 ratio [23]: 2.8; ED50 ratio [24]: 0.4; ED50 ratio [25]: 1.3; ED50 ratio [26]: 5.8; ED50 ratio [27]: 1.4; ED50 ratio [28]: 0.6; ED50 ratio [29]: 21.6; ED50 ratio [30]: 5.5; ED50 ratio [31]: 3.2
C=CCN(CC=C)[C@@H](Cc1ccc(O)cc1)C(=O)NC(C)(C)C(=O)NC(C)(C)C(=O)N[C@@H](Cc1ccccc1)C(=O)N[C@@H](CC(C)C)C(=O)O ({Tyr(Nα,Nα-allyl2)}-[Aib][Aib]FL-OH)	–	–	–	–	–	–	> 29	–	> 29	–	–	–	–	Ki [15]: 35 nM
Oc1ccc2c3c1O[C@H]1c4[nH]c5ccccc5c4C[C@@]4(O)[C@@H](C2)N(CC2CC2)CC[C@]314 [NALTRINDOLE]	–	–	–	–	–	–	–	–	–	–	–	–	–	ED50 [14]: 0.04 nM
Oc1ccc2c3c1O[C@H]1c4[nH]c5ccccc5c4C[C@H]4[C@@H](C2)N(C/C=C/c2ccccc2)CC[C@]314	–	2	–	–	19	–	> 9	> 1000	> 9	–	–	> 1000	–	IC50 ratio [17]: 0.8; IC50 ratio [18]: 0.9; IC50 ratio [19]: 1.1; IC50 ratio [20]: 0.8
Oc1ccc2c3c1O[C@H]1c4[nH]c5ccccc5c4C[C@@]4(O)C(C2)NCC[C@]314	0.7	41	0.9	0.8	–	0.7	> 357	–	224	10.9	124	> 1000	1.1	ED50 ratio [32]: 0.7; ED50 ratio [33]: 1.1; Ki [34]: > 1000 nM; ED50 ratio [21]: 1.2; ED50 ratio [35]: 5.4; ED50 ratio [25]: 0.9; ED50 ratio [30]: 1.6; IC50 [13]: 121 nM; ED50 ratio [31]: 1.6; ED50 ratio [36]: 2.5
Oc1ccc2c3c1O[C@H]1c4[nH]c5ccccc5c4C[C@H]4C(C2)NCC[C@]314	0.6	20	0.8	1.3	–	1	176	375	71	–	85	5.3	–	–

Source: ChEMBL document CHEMBL1125360 (J Med Chem, 1992)
